Shown is part of a subset that was picked to be rich in hits.
BAP1 inh – inhibitors of BAP1 deubiquitinase, primary screen, biochemical, Ub-AMC fluorescence, kinetic | recombinant BAP1, Ub-AMC hydrolysis fluorescence kinetic; stronger effect = lower value | calls only at 20 µM | 72,000 tested, 0.48% active;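 active means activity remaining at or below 50% of control, provided the compound also passes the data quality filters; inactive means the rest, including low values that fail the filters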;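 further: 100% = DMSO wells rate and 0% = substrate alone blank rate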
Target sequence (Q92560 whole entry, looked up): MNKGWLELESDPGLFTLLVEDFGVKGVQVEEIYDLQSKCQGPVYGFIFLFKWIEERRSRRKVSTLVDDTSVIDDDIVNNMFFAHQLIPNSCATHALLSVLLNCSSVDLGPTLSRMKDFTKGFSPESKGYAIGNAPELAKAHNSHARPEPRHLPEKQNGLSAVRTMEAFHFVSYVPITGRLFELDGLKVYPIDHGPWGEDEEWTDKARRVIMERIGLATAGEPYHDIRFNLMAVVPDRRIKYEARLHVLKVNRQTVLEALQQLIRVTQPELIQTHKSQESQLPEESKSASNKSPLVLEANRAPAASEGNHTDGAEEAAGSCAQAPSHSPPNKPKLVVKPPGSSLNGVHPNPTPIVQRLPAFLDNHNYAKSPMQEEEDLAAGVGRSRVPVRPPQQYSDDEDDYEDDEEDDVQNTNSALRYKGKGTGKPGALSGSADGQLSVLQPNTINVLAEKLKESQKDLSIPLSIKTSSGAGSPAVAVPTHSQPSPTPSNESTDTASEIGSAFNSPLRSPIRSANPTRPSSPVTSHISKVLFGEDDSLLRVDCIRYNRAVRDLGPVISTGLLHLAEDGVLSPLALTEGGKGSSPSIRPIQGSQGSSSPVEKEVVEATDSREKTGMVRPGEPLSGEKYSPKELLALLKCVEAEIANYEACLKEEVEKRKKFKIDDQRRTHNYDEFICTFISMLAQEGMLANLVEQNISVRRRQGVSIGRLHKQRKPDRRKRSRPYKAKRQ
WNV NS2B-NS3 inh – inhibitors of WNV NS2B-NS3 protease, primary screen, biochemical, fluorogenic substrate | Genome polyprotein (West Nile virus), P06935 | fluorogenic substrate Ex360/Em465; stronger effect = lower value | z-score (no concentration beside the values) | 65,000 tested, 0.18% active | AID 577, 2007; in the data active means z-score below about -3
Ecoli tolC – growth inhibitors of E. coli tolC mutant, primary screen, strain BW25113 ΔtolC::kan, 384-well. OD615. growth inhibition, % at 10 µM (by protocol). 65,000 tested, 2.2% active. AID 573, 2007;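 active means growth inhibition at or above a cutoff equal to the mean over every tested compound plus 3 SD, cut at about 60% in these data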;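 further: growth measured after 20 h incubation at 37 °C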
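signal = optical density read at 615 nm | test system = E. coli ΔtolC::kan strain BW25113 | timing = 20 h compound exposure of bacteria at 37 °C | buffer or medium = LB medium plus 50 µg/mL kanamycin | compound dosing = 10 µM final, single dose | evaluation = % inhibition of E. coli growth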
TNAP act mid DEA – human TNAP enzyme activators, primary screen, biochemical, luminescent, intermediate phosphate acceptor level. purified TNAP, CDP-star luminescence, 100 mM DEA, 30 min; stronger effect = higher value; scale: 0 levamisole-inhibited, 1 vehicle-only enzyme. 64,000 tested, under 10 active. AID 813, 2007. Alkaline phosphatase, tissue-nonspecific isozyme (Homo sapiens), P05186. activation factor at 20 µM;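 active means activation factor of at least 2 at 20 µM, relative to controls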
E coli WT exp – growth inhibitors of wild-type E. coli, primary screen, strain BW25113, expanded library, OD600; 98,000 tested, 0.15% active; AID 710, 2007; growth inhibition, % at 100 µM; OD600 absorbance;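 active means growth inhibition above about 50% at one test dose, limit read from the data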;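 further: growth measured after 20 h incubation at 37 °C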
* marks the source's active call; other numbers are inactive results; i = inactive; / = not tested or not shown.

SMILES	BAP1 inh	WNV NS2B-NS3 inh	Ecoli tolC	TNAP act mid DEA	E coli WT exp
CCCCCn1c(CN2CCN(c3cccc(Cl)c3)CC2)nc2c1c(=O)n(C)c(=O)n2C	i	0.26	62.4*	0.9	/
CCn1cc(C(=O)NCCCN(C)C)c(=O)c2cc(F)c(N3CCN(C)CC3)cc21	i	0.76	22.9	0.9	100.0*
CCn1c(Cn2nnc(-c3ccccc3)n2)nnc1SCc1ccc(Cl)c(Cl)c1	/	-0.22	73.3*	0.9	-30.0
O=C(NC1CCCC1)c1sc(=S)n2c1[nH]c(=O)c1ccccc12	i	0.33	100.0*	1	1.0
COc1ccc(C(=O)Nc2nnc(-c3ccccc3)o2)cc1OC	i	-0.06	36.4	0.9	-6.0
CCCCCCn1c2c(c(=N)c3c1CCC3)CCC2	i	0.59	89.9*	0.9	24.0
Cc1ccc(CN2CCSc3ccc(C(=O)N4CCN(c5ncccn5)CC4)cc32)cc1	/	-0.16	68.5*	1	-12.0
O=c1oc2ccccc2c(O)c1C=Nc1ncccn1	i	/	/	/	/
CC1CC(C)CN(C(=O)CSc2nnc(-c3ccc(Cl)s3)o2)C1 (configuration not stated)	i	-1.16	70.7*	0.9	-2.0
CSc1ccccc1NC(=O)COc1ccccc1Cl	/	/	/	/	8.0
COc1cccc(C=Nc2ccc(S(=O)(=O)Nc3ccccn3)cc2)c1O	i	/	/	/	/
CC1(C)Cc2c(sc3c2c(=N)n(Cc2ccco2)c(=O)n3Cc2ccc(Cl)cc2)CO1	/	-1.26	63.9*	0.9	-20.0
COc1ccc(OC)c(C2/C(=C(/O)c3ccc(C)cc3)C(=O)C(=O)N2Cc2ccco2)c1 (configuration not stated)	/	0.86	8.9	0.9	/
COc1ccc(C(=O)Nc2nc(-c3cccs3)cs2)cc1	i	1.66	98.2*	1	-3.0
Cc1ccc(Cl)cc1NC(=O)CC(O)(C(F)(F)F)C(F)(F)F	i	-0.61	98.9*	0.9	31.0
CCN(CC)Cc1nc2c(c(=O)[nH]1)C1(CCCCC1)Cc1ccccc1-2	/	-0.9	29.2	0.8	-6.0
Cc1ccccc1-c1cc(-c2ccccc2O)n[nH]1	i	1.22	100.0*	1	26.0
Cc1cc(NC(=O)c2ccccc2)sc1C	i	-0.66	97.8*	0.9	54.0*
COc1ccc(S(=O)(=O)Nc2cc(OC)c(NC(=O)c3ccco3)cc2OC)cc1	i	1.06	7.1	0.9	-5.0
CC(C)(C)C1CCC2(CC1)C(C#N)=C(SCC(=O)NC1CCCCC1)NC(=O)C2C#N (configuration not stated)	/	-1.57	74.6*	0.9	2.0
CCCc1cc(C(=O)Cc2ccc(F)cc2)c(O)cc1O	i	-1.01	8.2	1	11.0
Cc1nn(-c2ccccc2)c2sc(C(=O)OC3CCOC3=O)cc12 (configuration not stated)	i	-3.5*	0.3	0.9	0.0
CC1CCc2nc(NC(=O)c3ccc(S(=O)(=O)N4CCOCC4)cc3)sc2C1 (configuration not stated)	i	/	/	/	/
COc1ccc(CCNc2oc(COc3ccccc3F)nc2C#N)cc1	i	-0.91	88.5*	0.9	-6.0
CCc1nc2ccccc2c(=O)n1NC(=O)c1c(O)c2ccccc2[nH]c1=O	i	-0.85	85.0*	1	-8.0
SMILES	BAP1 inh	WNV NS2B-NS3 inh	Ecoli tolC	TNAP act mid DEA	E coli WT exp
O=C(Cc1ccccc1)Nc1nnc(-c2ccc([N+](=O)[O-])cc2)s1	i	/	/	/	/
CCOC(=O)c1c(NC(=O)C(F)(OC)C(F)(F)F)sc(C(=O)N2CCCCC2)c1C (configuration not stated)	i	0.61	77.7*	0.9	-9.0
O=C(Nc1nc(-c2cc(Cl)sc2Cl)cs1)c1cccs1	/	0.15	100.0*	0.9	-12.0
CC(C)c1ccccc1NC(=O)c1ccc(-c2ccccc2)cc1	i	/	/	/	/
COc1cc(NC(=O)c2ccccc2C)c(OC)cc1Cl	i	/	/	/	/
Cc1cc(C)n(-c2nc(SCCN(C)C)c3c4c(sc3n2)COC(C)(C)C4)n1	/	/	/	/	17.0
O=C(c1ccc2c(=O)n(C3CCCC3)c(=S)[nH]c2c1)N1CCN(C2CCCCC2)CC1	i	-1.64	67.6*	0.9	4.0
COc1cc(NS(=O)(=O)c2ccc(Br)cc2)c(OC)cc1NC(=O)c1ccco1	/	0.91	76.4*	0.9	-6.0
CCn1cc(C(=O)O)c(=O)c2cnc(N3CCN(C(=O)Nc4ccccc4)CC3)nc21	i	-0.22	100.0*	/	/
COc1cccc2cc(-c3csc(CCn4nc(C)cc4C)n3)c(=O)oc12	i	-4.6*	14.2	0.9	-9.0
Cc1ccc(C(=O)COC(=O)CN2C(=O)c3ccccc3C2=O)cc1[N+](=O)[O-]	i	/	/	/	/
Cc1cc(C)n(-c2nc(NC(C)(C)C)nc(NC(C)(C)C)n2)n1	i	-0.56	20.6	1	-8.0
O=C(Cn1nnc(-c2ccc(F)cc2)n1)Nc1ccc2c(c1)OCO2	i	/	/	/	/
Cc1cccc(NC(=O)c2cc(NC(=O)C3CCCCC3C(=O)O)ccc2N2CCCCC2)c1 (configuration not stated)	/	0.92	76.5*	0.9	-1.0
Cc1cccc2cc(C(c3nnnn3CC3CCCO3)N3CCc4ccccc4C3)c(=O)[nH]c12 (configuration not stated)	i	0.48	69.4*	0.9	2.0
CCCCCSc1nnc(-c2cc(Br)ccc2N)c(=O)[nH]1	i	0.55	100.0*	0.9	5.0
CCc1ccc(N2CC(C(=O)O)CC2=O)cc1 (configuration not stated)	i	/	/	/	/
CC(C)N(Cc1nc(-c2ccccc2)no1)C(=O)c1ccc(Cl)cc1	i	-0.89	68.2*	0.9	-5.0
COc1ccc(Nc2cc(C)nc3c(C)cc(C)c([N+](=O)[O-])c23)cc1	i	/	/	/	/
Cc1csc(NC(=O)c2ccccc2Cl)n1	i	/	/	/	/
Cc1ccccc1OCCCCc1c(C)n[nH]c1C	i	-0.9	100.0*	0.9	9.0
Cc1ccc(N(CC(=O)Nc2ccc3c(c2)OCCO3)S(=O)(=O)c2c(C)noc2C)cc1	i	-0.44	64.9*	0.9	-8.0
Cc1cccc(-c2nnc(NC(=O)c3ccc(Cl)cc3)o2)c1	i	-0.48	100.0*	1	30.0
Cc1[nH]n2c(=O)c3c(nc2c1-c1ccc(Cl)cc1)CCC3	/	-0.59	99.8*	1	-5.0
CCOC(=O)CSc1nc2ccccc2c(=O)n1CC	i	0.34	6.7	0.9	6.0
Cc1cc([N+](=O)[O-])nn1Cc1ccccc1F	/	/	/	/	11.0
CCCc1cc(-c2n[nH]c(C)c2-c2ccc(C(=O)OCC)o2)c(O)cc1O	i	-0.93	30.6	1.4	17.0
CCOC(=O)c1c(NC(=O)c2ccccc2F)sc2c1CCC(C)C2 (configuration not stated)	i	/	/	/	/

Bioassay records: PubChem BioAssay, several laboratories
